The values below come from ChEMBL document CHEMBL2321821, “Inhibition of the β-carbonic anhydrases from Mycobacterium tuberculosis with C-cinnamoyl glycosides: identification of the first inhibitor with anti-mycobacterial activity” (Bioorg Med Chem Lett, 2013).

In brackets after ≈: the same amount, converted by molar mass. Activity calls are given as the source filed them. The calls are words filed in the database; no cut-off is given here.

Assay [1] is described as follows: Inhibition of Mycobacterium tuberculosis Rv1284 beta-carbonic anhydrase by stopped flow assay. The essentials:
(§1)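 Recombinant mtCA enzyme. CO2 hydration was followed by stopped-flow with phenol red indicator (0.02 mM) read at 557 nm, in 20 mM Hepes pH 7.5 with 20 mM Na2SO4, over 10–100 s. CO2 was 1.7–17 mM. Inhibitor was diluted in water and preincubated with enzyme 15 min at room temperature. Uncatalyzed rate subtracted; three determinations.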

Assay [2] in a line: Inhibition of Mycobacterium tuberculosis Rv3588c beta-carbonic anhydrase by stopped flow assay. Summed up:
as §1

In assay [3] the test system is Mycobacterium tuberculosis. The assay can be described thus: Antimicrobial activity against Mycobacterium tuberculosis H37Rv assessed as growth inhibition at < /= 25 ug/ml after 7 days by serial twofold dilution method. In kind it is functional, organism-based. Summed up: (§2)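 Broth microdilution against H37Rv in Middlebrook 7H9-ADS-G, with 0.05% Tween 80. Compounds from DMSO stock (10 mg/ml), twofold serial dilution on plate. Inoculum is a 1/25 dilution of a mid-log suspension (McFarland 1.0), ~10⁶ CFU per well. Rifampicin control; growth and sterility controls. Incubated 37 °C for 7 days. Growth read visually by turbidity; run in duplicate.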

A short description of assay [4]: Inhibition of Mycobacterium tuberculosis Rv3273 beta-carbonic anhydrase by stopped flow assay. The essentials: as §1
Assay [5] has as its system Mycobacterium tuberculosis. The assay can be described thus: Antimicrobial activity against Mycobacterium tuberculosis H37Rv assessed as growth inhibition at 50 ug/ml after 7 days by serial twofold dilution method. In kind it is functional, organism-based. Summed up:
as §2

In assay [6] the test system is Mycobacterium tuberculosis. The assay can be described thus: Antimicrobial activity against Mycobacterium tuberculosis H37Rv assessed as growth inhibition at 100 ug/ml after 7 days by serial twofold dilution method. In kind it is functional, organism-based. Summed up:
as §2

The test system of assay [7] is Mycobacterium tuberculosis. The assay can be described thus: Antimicrobial activity against Mycobacterium tuberculosis H37Rv after 30 days. In kind it is functional. Summed up:
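M. tuberculosis H37Rv, fresh culture, ~1 × 10³ CFU plated onto solid Middlebrook 7H11 with ADS (1/10 v/v) and glycerol (1% v/v). Compound added to molten medium in wells at chosen concentrations. Incubated 37 °C for 30 days, then inspected visually. MIC99.9% taken as the concentration giving 99.9% reduction in cell counts.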

On to `O=C(/C=C/c1ccc(O)cc1)C[C@@H]1O[C@H](CO)[C@@H](O)[C@H](O)[C@H]1O`, for which the Ki in assay [1] came out at 0.93 µM; in assay [2] it was 0.13 µM; in assay [4], 4.13 µM. For the same compound, in assay [3], the “growth inhibition (GI)” value was “inactive”. Also, the “growth inhibition (GI)” value in assay [5] and in assay [6] was “Active” each time.

In the case of `Oc1ccccc1` [PHENOL], the Ki in assay [1] came out at 64 µM; in assay [4] it was 79 µM.

On to `CC(=O)OC[C@H]1O[C@@H](CC(=O)/C=C/c2ccc(O)cc2)[C@H](OC(C)=O)[C@@H](OC(C)=O)[C@H]1OC(C)=O`, for which the Ki in assay [1] came to 4.5 µM; in assay [2], 1.15 µM; in assay [4], 12 µM. In addition, the “growth inhibition (GI)” value in assay [3], in assay [5] and in assay [6] was “inactive” in each case.

As for `CC(=O)OC[C@H]1O[C@@H](CC(=O)/C=C/c2cccc(O)c2)[C@H](OC(C)=O)[C@@H](OC(C)=O)[C@@H]1OC(C)=O`, the Ki worked out at 2.1 µM in assay [1], 0.64 µM in assay [2] and 19 µM in assay [4]. Moreover, the MIC in assay [7] was 3.12 µg/mL (≈ 6.35 µM). For the same compound, the “growth inhibition (GI)” value in assay [3] is “inactive”. Moreover, the “growth inhibition (GI)” value in assay [5] and in assay [6] was “Active” each time.

Take `O=C(/C=C/c1cccc(O)c1)C[C@@H]1O[C@H](CO)[C@H](O)[C@H](O)[C@H]1O`: the results for the Ki in assay [1], in assay [2] and in assay [4] were 1.16 µM, 0.51 µM and 3.25 µM, respectively. Besides, the MIC in assay [7] stood at 100 µg/mL (≈ 308 µM). Also, the “growth inhibition (GI)” value in assay [3] was “inactive”. The “growth inhibition (GI)” value in assay [5] and in assay [6] was “Active” in each case.

For `O=C(/C=C/c1cccc(O)c1)C[C@@H]1O[C@H](CO)[C@@H](O)[C@H](O)[C@H]1O`, the Ki stood at 0.14 µM in assay [1], 0.24 µM in assay [2] and 6.21 µM in assay [4]. In addition, the “growth inhibition (GI)” value in assay [3], in assay [5] and in assay [6] was “inactive” throughout.

For the compound `O=C(/C=C/c1ccc(O)cc1)C[C@@H]1O[C@H](CO)[C@H](O)[C@H](O)[C@H]1O`, the figures for the Ki in assay [1], in assay [2] and in assay [4] were 4.5 µM, 0.94 µM and 4.13 µM, respectively. Also, the “growth inhibition (GI)” value in assay [3], in assay [5] and in assay [6] was “inactive” each time.

As for `CC(=O)OC[C@H]1O[C@@H](CC(=O)/C=C/c2cccc(O)c2)[C@H](OC(C)=O)[C@@H](OC(C)=O)[C@H]1OC(C)=O`, the Ki in assay [1] came to 3.8 µM; in assay [2], 0.87 µM; in assay [4] it was 15.6 µM. Besides, the “growth inhibition (GI)” value in assay [3], in assay [5] and in assay [6] was “inactive” in each case.

Regarding `CC(=O)OC[C@H]1O[C@@H](CC(=O)/C=C/c2ccc(O)cc2)[C@H](OC(C)=O)[C@@H](OC(C)=O)[C@@H]1OC(C)=O`, the Ki in assay [1] came to 2.9 µM; in assay [2], 0.35 µM; in assay [4], 13.1 µM. The MIC in assay [7] was more than 100 µg/mL. In addition, the “growth inhibition (GI)” value in assay [3] is “inactive”. Also, the “growth inhibition (GI)” value in assay [5] and in assay [6] was “Active” in each case.
